Screening results as filed in PubChem BioAssay.
Arrestin-AP2 inh: blocks beta-arrestin peptide binding to AP2 adaptin | inhibition, % at 10 µM | FITC-arrestin peptide / GST-AP2 beads, flow cytometry; AP2 beta2 appendage carries R879A mutation | 340,000 compounds, 0.31% hits;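 active = inhibition above a set limit, near 3 SD of compounds lacking own fluorescence, cut at about 54% in these data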
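Measured by: flow cytometry, FL1 (488/535 nm); Material: AP2 appendage R879A on GSH beads; Evaluation: percent response; Timing: pre-incubation 12 min, peptide binding 1 h, room temperature; Also added: 50 nM FITC-arrestin peptide; Medium: PBS with 0.05% Tween 20 and 0.1% BSA.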
MOR-DOR inv ag: inverse agonists of human mu-delta opioid receptor heterodimerization; P35372+P41143; inhibition, % at 9.3 µM; 340,000 compounds, 0.21% hits; AID 504357; cell-based MOR-DOR heterodimer luminescence, inverse agonism; in the data active = inhibition above about 22%, passing the limit was not always enough
Target sequence (P35372 whole entry, looked up): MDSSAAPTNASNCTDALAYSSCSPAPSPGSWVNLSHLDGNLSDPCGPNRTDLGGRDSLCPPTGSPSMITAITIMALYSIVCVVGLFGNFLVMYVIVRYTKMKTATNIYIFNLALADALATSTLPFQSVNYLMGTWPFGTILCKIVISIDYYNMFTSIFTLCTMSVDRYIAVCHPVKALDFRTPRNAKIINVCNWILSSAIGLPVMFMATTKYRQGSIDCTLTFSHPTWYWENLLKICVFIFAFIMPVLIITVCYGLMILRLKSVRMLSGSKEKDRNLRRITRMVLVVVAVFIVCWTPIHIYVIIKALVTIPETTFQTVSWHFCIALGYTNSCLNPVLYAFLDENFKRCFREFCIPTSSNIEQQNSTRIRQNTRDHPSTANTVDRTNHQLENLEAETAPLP
Target sequence (P41143 whole entry, looked up): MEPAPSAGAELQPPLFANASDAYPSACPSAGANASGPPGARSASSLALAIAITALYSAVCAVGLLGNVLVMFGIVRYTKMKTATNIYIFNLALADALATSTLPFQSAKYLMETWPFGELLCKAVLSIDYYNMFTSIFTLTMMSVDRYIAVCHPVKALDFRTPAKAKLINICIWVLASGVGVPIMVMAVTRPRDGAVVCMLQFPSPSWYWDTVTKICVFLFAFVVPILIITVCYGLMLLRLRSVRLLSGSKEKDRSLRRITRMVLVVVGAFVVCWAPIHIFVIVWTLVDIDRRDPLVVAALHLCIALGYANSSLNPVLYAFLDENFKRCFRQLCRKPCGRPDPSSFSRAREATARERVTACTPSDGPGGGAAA
HTR5A ag: HTR5A agonism, opioid heterodimer counter-screen; HTR5A agonist assay, luminescence, cell-based; AID 504692; 340,000 compounds, 0.61% hits; activation, % at 9.3 µM; in the data active = activation mostly above about 9.5%, no sharp cut-off; inactive = mostly below about 7.6%
MOR-DOR ag: agonists of human mu-delta opioid receptor heterodimerization | P35372+P41143 | activation, % at 9.3 µM | cells, OPRM1-OPRD1 heterodimerization, luminescence | 340,000 compounds, 0.3% hits; in the data active = activation above about 18%
HTR5A inv ctr: counter-screen for OPRM1-OPRD1 inverse agonists: human HTR5A inverse agonism; P47898; HTR5A cell line, luminescence; inhibition, % at 9.3 µM; 340,000 compounds, 0.083% hits; in the data active = inhibition mostly above about 23%, no sharp cut-off; inactive = mostly below about 18%
DAGLB inh: diacylglycerol lipase beta (human) inhibition. 340,000 compounds, 0.059% hits. Q8NCG7. inhibition, % at 5.17 µM. HEK293T DAGLB membrane lysate, EnzChek fluorogenic substrate; in the data active = inhibition above about 34%
Numbers stand for hits; – = inactive; · = no result shown. A selection: hits, their analogues and other compounds. The true share with any hit is near 1.4%.

SMILES	Arrestin-AP2 inh	MOR-DOR inv ag	HTR5A ag	MOR-DOR ag	HTR5A inv ctr	DAGLB inh
COc1ccccc1N1CCN(C(=O)C2CCN(C(=O)c3cccc(Cl)c3)CC2)CC1	–	–	–	–	–	–
CN(Cc1ccccc1)S(=O)(=O)c1ccc(Cl)c(C(=O)N2CCOCC2)c1	·	·	·	·	·	–
Cc1nc(-c2ccc(C(=O)Nc3ccc(F)cc3)cc2)cs1	–	–	13	–	–	–
CCCCCCn1c(=O)n2n(c1=O)C[C@]1(OC(=O)NC3CCCC3)CN(S(=O)(=O)c3ccc(C)cc3)C[C@]1(O)C2	·	·	·	·	·	–
COc1cccc(NC(=O)CN(C)C(=O)c2cc(-c3ccc(C)o3)nc3ccccc23)c1	–	–	–	–	–	–
C[C@H](CO)N1C[C@H](C)[C@@H](CN(C)S(=O)(=O)c2ccccc2)Oc2c(NS(=O)(=O)c3ccccc3)cccc2C1=O	–	–	–	–	–	–
Cc1cc(OCC(=O)Nc2ccncc2)cc(C)c1Br	–	–	13	–	–	–
CCc1nnc(SCC(=O)NC2CCCC2)nc1CC	–	–	9.8	–	–	–
CC(C)(C)c1cc(CCC(=O)NN)cc(C(C)(C)C)c1O	–	–	12	–	–	–
C/C(=N\NC(=O)Cc1ccccc1)c1ccc(Br)s1	–	–	–	–	–	–
O=C1C(Cl)=C(N2CCOCC2)C(=O)N1c1cccc(Cl)c1	–	–	–	–	–	–
Cc1cn([C@H]2C[C@H](O)[C@@H](CNCc3ccc(-c4cc(Cl)ccc4C(F)(F)F)o3)O2)c(=O)[nH]c1=O	·	·	·	·	·	–
CN(Cc1ccccc1)C(=O)C1CCN(S(=O)(=O)c2cc([N+](=O)[O-])ccc2Cl)CC1	–	–	13	–	–	–
CC(NC(=O)c1ccc(F)cc1)c1ccccc1 (stereo unspecified)	–	–	10	–	–	–
O=C(Nc1nc(-c2cccc3ccccc23)cs1)c1cnccn1	–	–	10	–	–	–
C/C(=N/NC(=O)c1nnn(-c2nonc2N)c1CSc1ccc(C)cc1)c1ccncc1	·	·	·	·	·	–
O=C1CC(SC(=S)C2CCCC2=O)C(=O)N1 (stereo unspecified)	·	·	·	·	·	–
CCn1nc(NC(=O)c2cccnc2)c2cc3cccc(C)c3nc21	–	–	18	–	–	–
CC(C)c1ccc(/C=N/Nc2ccc(C(=O)O)cc2)cc1	–	–	–	–	–	–
COc1cccc(OCC(=O)N2CCCc3ccccc32)c1	–	–	10.4	–	–	–
COC(=O)c1ccccc1OCc1cccc(C)n1	–	–	–	–	–	–
Cc1ccc(NC(=O)Nc2sc(=S)n(C)c2C)cc1	–	–	–	–	–	–
COC(=O)c1ccc(SCC(=O)NC2CCCC2)c([N+](=O)[O-])c1	–	–	–	–	–	–
O=C(CSc1ncn[nH]1)Nc1ccc(Cl)c(Cl)c1	–	–	8.7	–	–	–
O=C1/C(=C/c2cccc(O)c2)SC(=S)N1CC1CCCO1 (stereo unspecified)	–	–	–	–	–	–
SMILES	Arrestin-AP2 inh	MOR-DOR inv ag	HTR5A ag	MOR-DOR ag	HTR5A inv ctr	DAGLB inh
O=C(Nc1ccc(N2CCN(Cc3ccccc3F)CC2)cc1)c1ccccc1[N+](=O)[O-]	–	–	–	–	–	–
Cc1cccc(C)c1NC(=S)N1CCCN(Cc2ccc(F)cc2)C1	–	–	–	–	–	–
O=S(=O)(NN=C1CCCCCC1)c1ccccc1	–	–	13	–	–	–
CCOC(=O)CC(=O)CSc1nc(-c2ccc3c(c2)OCO3)cc(C(F)(F)F)c1C#N	–	–	–	–	–	–
COc1ccc(CN2c3c(Br)cccc3C(=O)CS2(=O)=O)cc1	–	–	–	–	17	–
CCn1c(C)nc2cc(C(=O)N/N=C(\C)c3ccccc3O)ccc21	–	–	10	–	–	–
C#CCOCCOCCOCCNc1nc(N2CCOCC2)nc(N2CCN(C(=O)CCCCCCCCCCNC(=O)[C@@H](CCSC)n3cc(CCO)nn3)CC2)n1	–	–	14	–	–	–
C[C@@H]1CN([C@@H](C)CO)C(=O)c2cc(Br)cnc2O[C@H]1CN(C)Cc1ccccc1C(=O)O	·	·	·	·	·	–
O[C@@H](c1cc(C(F)(F)F)nc2c(C(F)(F)F)cccc12)[C@H]1CCCCN1	–	–	–	21	–	–
O=C(O)c1ccc(N/N=C/c2ccc(-c3ccccc3)cc2)cc1	–	–	13	–	–	–
CCCC(=O)C1=C(O)C(C(=O)OC)C(C)(C)CC1=Nc1cccc2ccccc12 (stereo unspecified)	–	–	10	–	–	–
CC(=O)NC(=Cc1ccccc1)C(=O)N1CCCC1C(=O)O (stereo unspecified)	·	·	·	·	·	–
Cc1c(Cl)cccc1NC(=O)c1cccc(NC(=O)CCC(=O)O)c1	–	–	12.0	–	–	–
COc1ccc(Cl)cc1S(=O)(=O)n1ccnc1	–	–	9.2	–	–	–
COc1cc(NC(=O)c2ccccc2)c(OC)cc1NC(=O)Cc1ccc(C)cc1	–	–	9.6	–	–	–
CN1CCN(C(=O)c2cc(COc3ccccc3)on2)[C@@H](c2ccccc2)C1	–	–	9.5	–	–	–
CCN(CC)C(=O)C1=C(C)N(Cc2ccc(F)cc2)C(=O)C(CC(=O)NCCCN(C)C)C1 (stereo unspecified)	·	·	·	·	·	–
O[C@@H]1CN(Cc2cccs2)[C@@H](c2ccccc2)C[C@H]1n1cc(C2CC2)nn1	·	·	·	·	·	–
CC(C)Cn1c(N)c(C(=O)NCC2CCCO2)c2nc3ccccc3nc21 (stereo unspecified)	–	44.2	–	–	–	–
C[C@@H]1CCCCO[C@H](CN(C)Cc2ccc(C(=O)O)cc2)[C@H](C)CN([C@@H](C)CO)C(=O)c2cc(NC(=O)Nc3ccc(C(F)(F)F)cc3)ccc2O1	·	·	·	·	·	–
Cc1ccccc1C(=O)c1ccc2c(c1)n(C)c(=O)n2C	–	–	12	–	–	–
CCc1ccc(-n2c(=S)sc3c(=O)[nH]c(SCC(=O)NC4CCCCC4)nc32)cc1	·	·	·	·	·	–
Cc1ccc([C@H]2C(C(=O)O)=CC[C@@H](c3ccc(C)cc3)N2S(=O)(=O)c2ccccc2C)cc1	–	–	–	–	–	–
COc1cc(/C=C2/SC(=NCc3ccccc3)N(Cc3ccccc3)C2=O)ccc1O	–	–	–	–	–	–
CN1OC[C@@H]2CN[C@H](c3ccc(-c4cccc(F)c4)cc3)C[C@@H]21	·	·	·	·	·	–
O=C(Nc1ccccn1)c1ccc2ccccc2n1	–	–	8.9	–	–	–
O=C(CN1C(=O)/C(=C/c2ccccc2)SC1=S)NC1C=CS(=O)(=O)C1 (stereo unspecified)	–	–	12	–	–	–
Cc1ccc(S(=O)(=O)N2CCCCC2)cc1NC(=O)c1nn(C)c(=O)c2ccccc12	–	–	–	–	–	–
CCOC(=O)C(=CNc1cc(C)nn1-c1ccc(Cl)cc1)C(=O)OCC	–	–	10.4	–	–	–
